From ChEMBL document CHEMBL1154178, “Puupehanol, a sesquiterpene-dihydroquinone derivative from the marine sponge Hyrtios sp” (Bioorg Med Chem Lett, 2009) come the findings set out here.

In general, IC50 refers to the concentration needed to halve the response being measured. Low readings indicate inhibition by little substance, high ones a need for much substance. As usually defined, the MFC is the lowest tested concentration that kills the fungus rather than only halting it. In general, MIC refers to the lowest concentration found to suppress growth.

What all share (type): functional, organism-based
Experiment [1] deals with Nakaseomyces glabratus. Briefly: Antifungal activity against Candida glabrata ATCC 90030 after 48 hrs by two fold serial dilution technique at 20 ug/mL. The essentials:
(§1)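 Top concentration in the dilution series was 20 µg/mL.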

The subject of experiment [2] is Cryptococcus neoformans. Briefly: Antifungal activity against Cryptococcus neoformans ATCC 90113 after 72 hrs by two fold serial dilution technique at 20 ug/mL. The essentials: as §1
The subject of experiment [3] is Candida albicans. Briefly: Antifungal activity against Candida albicans ATCC 90028 after 48 hrs by two fold serial dilution technique at 20 ug/mL. The essentials: as §1
In experiment [4] the test system is Aspergillus fumigatus. Briefly: Antifungal activity against Aspergillus fumigatus ATCC 90906 after 48 hrs by two fold serial dilution technique at 20 ug/mL. The essentials:
as §1

Experiment [5] has as its system Pichia kudriavzevii. Briefly: Antifungal activity against Candida krusei ATCC 6258 after 48 hrs by two fold serial dilution technique at 20 ug/mL. The essentials:
as §1

Experiment [6] concerns Pichia kudriavzevii. Briefly: Antifungal activity against Candida krusei ATCC 6258 after 48 hrs by two fold serial dilution technique. As to conditions: ATCC 6258, 48 h.
Experiment [7] has as its system Cryptococcus neoformans. Briefly: Antifungal activity against Cryptococcus neoformans ATCC 90113 after 72 hrs by two fold serial dilution technique. To be noted: ATCC 90113, 72 h. The essentials: as §1
In experiment [8] the test system is Nakaseomyces glabratus. Briefly: Antifungal activity against Candida glabrata ATCC 90030 after 48 hrs by two fold serial dilution technique. To be noted: ATCC 90030, 48 h. The essentials: as §1
The subject of experiment [9] is Aspergillus fumigatus. Briefly: Antifungal activity against Aspergillus fumigatus ATCC 90906 after 48 hrs by two fold serial dilution technique.
The subject of experiment [10] is Candida albicans. Briefly: Antifungal activity against Candida albicans ATCC 90028 after 48 hrs by two fold serial dilution technique. To be noted: ATCC 90028, 48 h.

SMILES strings stand for the structures. Converted amounts (≈) assume the structure as drawn. The source made the active and inactive calls. The rule behind the calls is not given here.

On to `CC1(C)CCC[C@]2(C)[C@H]3C=C4C(=CC(=O)[C@H](O)[C@@H]4O)O[C@@]3(C)CC[C@@H]12`, for which the outcome in [1], in [2], in experiment [3], in experiment [4] and in [5] was inactive.

`CC1(C)CCC[C@]2(C)[C@H]3C=C4C=C(O)C(=O)C=C4O[C@@]3(C)CC[C@@H]12` [PUUPEHENONE]: the half-maximal inhibitory concentration (IC50) in experiment [6] was determined as 1.49 µg/mL (≈ 4.54 µM); in experiment [7], 0.38 µg/mL (≈ 1.16 µM); in [8] it was 2.67 µg/mL (≈ 8.13 µM); in experiment [9] (ATCC 90906, 48 h), 5.63 µg/mL (≈ 17.1 µM); in [10], 3.02 µg/mL (≈ 9.19 µM). The minimum fungicidal concentration (MFC) is 2.5 µg/mL (≈ 7.61 µM) in experiment [6], 1.25 µg/mL (≈ 3.81 µM) in experiment [7], 10 µg/mL (≈ 30.4 µM) in [8] and 10 µg/mL (≈ 30.4 µM) in experiment [10]. Besides, the MIC amounted to 2.5 µg/mL (≈ 7.61 µM) in experiment [6]; 0.63 µg/mL (≈ 1.92 µM) in experiment [7]; 10 µg/mL (≈ 30.4 µM) in experiment [8]; 10 µg/mL (≈ 30.4 µM) in [9] (ATCC 90906, 48 h); 10 µg/mL (≈ 30.4 µM) in [10]. Further, the MFC entry in experiment [9] is “inactive”.

For `C[C@@H]1[C@H](O)[C@@H](C)/C=C/C=C/C=C/C=C/C=C/C=C/C=C/[C@H](O[C@@H]2O[C@H](C)[C@@H](O)[C@H](N)[C@@H]2O)C[C@@H]2O[C@](O)(C[C@@H](O)C[C@@H](O)[C@H](O)CC[C@@H](O)C[C@@H](O)CC(=O)O[C@H]1C)C[C@H](O)[C@H]2C(=O)O` [AMPHOTERICIN B], the concentration for half-maximal inhibition (IC50) was 0.699 µg/mL (≈ 0.756 µM) in experiment [6]; 0.34 µg/mL (≈ 0.368 µM) in experiment [7]; 0.29 µg/mL (≈ 0.314 µM) in [8]; 1.02 µg/mL (≈ 1.1 µM) in experiment [9] (ATCC 90906, 48 h); 0.26 µg/mL (≈ 0.281 µM) in experiment [10]. The MFC worked out at 0.63 µg/mL (≈ 0.682 µM) in experiment [7]; 0.63 µg/mL (≈ 0.682 µM) in experiment [8]; 5 µg/mL (≈ 5.41 µM) in experiment [9] (ATCC 90906, 48 h). Further, the MIC in experiment [7] and in experiment [8] was 0.63 µg/mL (≈ 0.682 µM) each time.

Take `CC1(C)CCC[C@]2(C)[C@H]3C=C4C(=CC(=O)C(O)=C4Cl)O[C@@]3(C)CC[C@@H]12` [CHLOROPUUPEHENONE]: the result in experiment [1], in experiment [3], in experiment [4] and in experiment [5] was inactive. In [7], this compound showed a 50% inhibitory concentration (IC50) of 5.73 µg/mL (≈ 15.8 µM). Also, in [7], the minimal fungicidal concentration (MFC) came to 20 µg/mL (≈ 55.1 µM). Further, in experiment [7], it took 10 µg/mL (≈ 27.6 µM) to inhibit growth (MIC).
